Assay results taken from ChEMBL document CHEMBL5523690, “Synergistic effect of tryptamine-urea derivatives to overcome the chromosomally-mediated colistin resistance in Klebsiella pneumoniae” (Bioorg Med Chem, 2024).

Experiments:
[1] = tested on: Escherichia coli; test: Antibacterial activity against Escherichia coli ATCC25922 assessed as inhibition of visible bacterial growth measured after 20 hrs under aerobic condition by two fold serial dilution assay; format: functional
Outline: (§1)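 Broth microdilution following EUCAST. Compound was tested at final well concentrations of 0.25–128 µg/mL against 5.10^5 CFU/mL inoculum, incubated 20 h at 37 °C aerobically. MIC was taken as the lowest concentration with no visible growth. There were three independent experiments per strain.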

[2] = tested on: Klebsiella pneumoniae; test: Antibacterial activity against Klebsiella pneumoniae ATCC700603 assessed as inhibition of visible bacterial growth measured after 20 hrs under aerobic condition by two fold serial dilution assay; format: functional; outline: as §1
[3] = tested on: Pseudomonas aeruginosa; test: Antibacterial activity against Pseudomonas aeruginosa ATCC27853 assessed as inhibition of visible bacterial growth measured after 20 hrs under aerobic condition by two fold serial dilution assay; format: functional; outline: as §1
[4] = tested on: Escherichia coli; test: Antibacterial activity against colistin resistant Escherichia coli NTCC 13846 harboring mcr-1 gene assessed as inhibition of visible bacterial growth measured after 20 hrs under aerobic condition by two fold serial dilution assay; format: functional
[5] = tested on: Escherichia coli; test: Antibacterial activity against colistin resistant Escherichia coli A50 harboring mcr-1 gene assessed as inhibition of visible bacterial growth measured after 20 hrs under aerobic condition by two fold serial dilution assay; format: functional
[6] = tested on: Klebsiella pneumoniae; test: Antibacterial activity against chromosomally-mediated resistant Klebsiella pneumoniae BA03057 assessed as inhibition of visible bacterial growth measured after 20 hrs under aerobic condition by two fold serial dilution assay; format: functional
[7] = tested on: Pseudomonas aeruginosa; test: Antibacterial activity against chromosomally-mediated colistin resistant Pseudomonas aeruginosa 15080 assessed as inhibition of visible bacterial growth measured after 20 hrs under aerobic condition by two fold serial dilution assay; format: functional
[8] = tested on: Pseudomonas aeruginosa; test: Antibacterial activity against chromosomally-mediated colistin resistant Pseudomonas aeruginosa 10039 assessed as inhibition of visible bacterial growth measured after 20 hrs under aerobic condition by two fold serial dilution assay; format: functional
[9] = tested on: Pseudomonas aeruginosa; test: Antibacterial activity against chromosomally-mediated colistin resistant Pseudomonas aeruginosa 1002 assessed as inhibition of visible bacterial growth measured after 20 hrs under aerobic condition by two fold serial dilution assay; format: functional
[10] = tested on: Erythrocyte; test: Hemolytic activity in sheep RBC assessed as RBC deformation at 25 uM measured after 1 hr in presence of colistin by fluorescence microscopic analysis; format: toxicity, cell-based, Ovis aries
Outline: (§2)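 PBS-washed sheep erythrocytes were exposed to compound in PBS at 25–800 µM, or 25 µM plus colistin 1 µg/mL. Each reaction held 5% (v/v) RBCs and 5% (v/v) DMSO, incubated 1 h at 37 °C with 100 rpm agitation, then centrifuged at 1000 g, 4 °C. Cell shape was examined by optical microscopy. Triplicates.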

[11] = Hemolytic activity in sheep RBC assessed as survival rate at 25 uM measured after 1 hr in presence of colistin by fluorescence microscopic analysis relative to control; format: toxicity, cell-based, Ovis aries, Erythrocyte; conditions: sheep red blood cells (erythrocytes), read-out: Survival
Outline: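 Washed sheep erythrocytes in PBS, 5% (v/v) final with 5% (v/v) DMSO, given 25 µM agent plus colistin 1 µg/mL; 1 h at 37 °C, shaking 100 rpm; Triton X-100 0.5% positive and PBS negative controls; cells spun off at 1000 g, 4 °C; absorbance (750–600 nm) read as % RBC survival; triplicate; shape checked by optical microscopy.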

[12] = tested on: Klebsiella pneumoniae; test: Synergistic antibacterial activity against Klebsiella pneumoniae BA03057 assessed as fractional inhibitory concentration index incubated for 24 hrs under aerobic condition in presence of colistin by checkerboard assay; format: functional
Outline: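 Checkerboard against KP BA03057 at 5.10^5 CFU/mL. Colistin was two-fold diluted 0–64 µg/mL across compound two-fold diluted 0–100 µM. Plates were incubated 24 h at 37 °C aerobically and absorbance read at 600 nm. FICI = MIC(compound, combined)/MIC(compound alone) + MIC(colistin, combined)/MIC(colistin alone), with synergy at FICI < 0.5. Plates were run in duplicate.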

[13] = tested on: Escherichia coli; test: Colistin adjuvant activity against colistin-resistant Escherichia coli A50 assessed as antibacterial effect by measuring colistin MIC incubated for 24 hrs under aerobic condition by two fold serial dilution method; format: functional
[14] = tested on: Klebsiella pneumoniae; test: Colistin adjuvant activity against colistin-resistant Klebsiella pneumoniae BA03057 assessed as antibacterial effect by measuring colistin MIC incubated for 24 hrs under aerobic condition by two fold serial dilution method; format: functional
[15] = tested on: Escherichia coli; test: Colistin adjuvant activity against colistin-resistant Escherichia coli A50 assessed as colistin MIC by measuring potentiation fold incubated for 24 hrs under aerobic condition by two fold serial dilution method relative to colistin alone; format: functional
[16] = tested on: Erythrocyte; test: Hemolytic activity in sheep RBC assessed as hemolysis at 25 uM measured after 1 hr by fluorescence microscopic analysis; format: toxicity, cell-based, Ovis aries
Outline: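 Sheep erythrocytes, PBS-washed, were treated at 5% (v/v) with compound (25–800 µM) in 5% (v/v) DMSO for 1 h at 37 °C, shaking at 100 rpm. Controls were 0.5% Triton X-100 (positive) and PBS (negative). After centrifugation at 1000 g, 4 °C, hemolysis was assessed visually and by absorbance (750–600 nm) as percent RBC survival. Triplicate.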

[17] = tested on: Erythrocyte; test: Hemolytic activity in sheep RBC assessed as hemolysis at 1600 uM measured after 1 hr by fluorescence microscopic analysis; format: toxicity, cell-based, Ovis aries
[18] = tested on: Erythrocyte; test: Hemolytic activity in sheep RBC assessed as RBC deformation at 800 uM measured after 1 hr by fluorescence microscopic analysis; format: toxicity, cell-based, Ovis aries; outline: as §2

## O=C(NCCc1c[nH]c2ccccc12)Nc1cccc(F)c1
[1]
  MIC: > 128 µg/mL
[2]
  MIC: > 128 µg/mL
[3]
  MIC: > 128 µg/mL
[4]
  MIC: > 128 µg/mL
[5]
  MIC: > 128 µg/mL
[6]
  MIC: > 128 µg/mL
[7]
  MIC: > 128 µg/mL
[8]
  MIC: > 128 µg/mL
[9]
  MIC: > 128 µg/mL
[10]
  Activity: Non-Toxic
[11]
  viability at 1 h, 25 µM: 96%
[12]
  fractional inhibitory concentration index (FICI): 0.073
[13]
  MIC: 4 µg/mL
[14]
  MIC: 1 µg/mL
[15]
  fold change (FC): 0.5
[16]
  Activity: Non-Toxic
[17]
  Activity: Non-Toxic
[18]
  Activity: Non-Toxic
